Results published in PubChem BioAssay AID504667 (Broad Institute, 2011).
Values joined by “and” are separate entries in the source; they are usually repeats but may differ in a detail not shown here. Equal entries are not always repeated. Results filed as inconclusive are left out. Active and inactive are the calls of the source.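 Rule for the calls: active = signal drops with a fitted half-maximal dose within ten times the top tested dose, in every replicate test; inconclusive = replicate tests disagree, or flat partial drop, or poor fit; inactive = the rest, including effects in the wrong direction.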

Key:
[1] = system: HMLE_shECad viability, CellTiter-Glo luminescence, 72 h; test: HMLE_shECad viability reduction – cell-based, CellTiter-Glo luminescence, dry powder, set 6, dose response (AID 504667)
In short: (§1)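 Measured by: CellTiter-Glo ATP luminescence, reagent diluted 1:3 in PBS, 12 min / System: HMLE_shECad cells, stable E-cadherin knockdown, EMT-induced, CSC-like / Schedule: ≥4 h cell attachment, ~72 h compound exposure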

[2] = as above; conditions: HMLE_shECad viability, CellTiter-Glo luminescence, 72 h
In short: as §1

SMILES | AC50 [1] | also measured
Cc1csc(NC(=O)c2ccc(CCc3ccccc3)o2)n1 | 0.794 µM | 
O=C(Nc1nc(C(F)(F)F)cs1)c1ccc(COc2ccccc2)o1 | 13.8 µM | 
Cc1csc(NC(=O)c2cocc2COc2ccccc2)n1 |  | activity change, negative = inhibition ([2]; at 30 µM (top of the series)): -3.35% (inactive)
Cc1cccc(OCc2ccc(C(=O)Nc3nc(C)cs3)o2)c1 | 0.123 µM and 0.596 µM | 
Cc1csc(NC(=O)c2ccc(COCc3ccccc3)o2)n1 | 4.92 µM | 
CNC(=O)c1csc(NC(=O)c2ccc(COc3ccccc3)o2)n1 |  | activity change, negative = inhibition ([2]; at 19.5 µM (top of the series)): -0.72% (inactive)
COc1cccc(OCc2ccc(C(=O)Nc3nc(C)cs3)o2)c1 | 0.223 µM | 
COc1ccc2nc(NC(=O)c3ccc(COc4ccccc4)o3)sc2c1 |  | activity change, negative = inhibition ([2]; at 30 µM (top of the series)): -14.7% (inactive)
Cc1csc(NC(=O)c2ccoc2COc2ccccc2)n1 | 16.6 µM | 
O=C(COc1c(Cl)cc(Cl)cc1Cl)N/N=C/c1ccc[nH]1 | 1.51 µM | 
Cc1csc(NC(=O)c2coc(COc3ccccc3)c2)n1 | 1.27 µM | 
Cc1csc(NCc2ccc(COc3ccccc3)o2)n1 | 28.8 µM | 
Cc1csc(NC(=O)c2ccc(COc3cc(Cl)ccc3Cl)o2)n1 | 0.024 µM | 
Cc1csc(NC(=O)c2ccc(COC3CCCCC3)o2)n1 | 13.6 µM | 
CC(C)NC(=O)c1ccc(COc2ccccc2)o1 |  | activity change, negative = inhibition ([2]; at 19.5 µM (top of the series)): -15.6% (inactive)
Cc1cc(C)c(OCC(=O)N/N=C/c2ccc[nH]2)c(C)c1 | 4.45 µM | 
N#Cc1csc(NC(=O)c2ccc(COc3ccccc3)o2)n1 | 13.7 µM | 
Cc1csc(NC(=O)c2ccc(COc3ccccc3F)o2)n1 | 0.007 µM | 
C/C(=C\C(=O)NC1=NCCS1)c1ccc(CC(C)C)cc1 |  | activity change, negative = inhibition ([2]; at 19.5 µM (top of the series)): -2.19% (inactive)
CCOc1cccc(OCc2ccc(C(=O)Nc3nc(C)cs3)o2)c1 | 0.896 µM | 
CC(C)c1ccc(/C=C/C(=O)Nc2cncs2)cc1 | 6.44 µM | 
Cc1csc(NC(=O)c2ccc(COC(C)(C)C)o2)n1 |  | activity change, negative = inhibition ([2]; at 19.5 µM (top of the series)): -7.02% (inactive)
Cc1ccc(OCc2ccc(C(=O)Nc3nc(C)cs3)o2)cc1 | 2.04 µM | 
COc1ccc(Cl)c(OCc2ccc(C(=O)Nc3nc(C)cs3)o2)c1 | 0.08 µM | 
CCN(CC)C(=O)c1ccc(COc2ccccc2)o1 |  | activity change, negative = inhibition ([2]; at 19.5 µM (top of the series)): -1.82% (inactive)
COc1ccc(OCc2ccc(C(=O)Nc3nc(C)cs3)o2)c(F)c1 | 3.35 µM | 

SMILES | AC50 [1] | also measured
Cc1csc(NC(=O)c2ccc(COc3cccc(F)c3)o2)n1 | 3.25 µM | 
N#Cc1ccc(/C=C/C(=O)NC2=NCCS2)cc1 | 24.6 µM | 
O=C(Nc1nncs1)c1ccc(COc2ccccc2)o1 |  | activity change, negative = inhibition ([2]; at 19.5 µM (top of the series)): -0.185% (inactive)
CC(C)c1ccc(/C=C/C(=O)N(C)C2=NCCS2)cc1 | 20.9 µM | 
Cc1csc(NC(=O)c2ccc(COc3ccccc3)o2)n1 | 1.05 µM | 
Cc1csc(NC(=O)c2ccc(CNc3ccccc3)o2)n1 | 0.38 µM | 
Cc1csc(NC(=O)c2ccc(COc3ccccn3)o2)n1 | 9.4 µM | 
O=C(Nc1nc2cc(F)ccc2s1)c1ccc(COc2ccccc2)o1 |  | activity change, negative = inhibition ([2]; at 30 µM (top of the series)): -21.2% (inactive)
Cc1csc(NC(=O)c2ccc(COC3CCCC3)o2)n1 | 28.3 µM | 
Cc1csc(NC(=O)c2ccc(CNc3ccccn3)o2)n1 | 7.55 µM | 
CC(C)c1ccc(/C=C/C(=O)Nc2nc3ccccc3s2)cc1 |  | activity change, negative = inhibition ([2]; at 19.5 µM (top of the series)): -8.38% (inactive)
CC(C)Cc1ccc(/C=C/C(=O)NC2=NCCS2)cc1 | 0.386 µM | 
Cc1ccc2cc(C(=O)NC3=NCCS3)n(C)c2c1 |  | activity change, negative = inhibition ([2]; at 30 µM (top of the series)): -5.01% (inactive)
Cc1csc(NC(=O)c2ccc(COc3cccc(S(C)(=O)=O)c3)o2)n1 |  | activity change, negative = inhibition ([2]; at 19.5 µM (top of the series)): -5.39% (inactive)
Cc1csc(NC(=O)c2ccc(COc3cccc(Oc4ccccc4)c3)o2)n1 | 0.388 µM | 
Cc1csc(NC(=O)c2ccc(COc3cccc(Cl)c3)o2)n1 | 0.5 µM | 
COc1ccc(/C=C/C(=O)NC2=NCCS2)c(OC)c1 | 10.4 µM | 
COCc1ccc(C(=O)Nc2nc(C)cs2)o1 |  | activity change, negative = inhibition ([2]; at 19.5 µM (top of the series)): -7.05% (inactive)
Cc1cc(Br)ccc1OCC(=O)N/N=C/c1ccc[nH]1 | 3.22 µM | 
COc1ccc(OC)c2sc(NC(=O)c3ccc(COc4ccccc4)o3)nc12 |  | activity change, negative = inhibition ([2]; at 30 µM (top of the series)): -5.85% (inactive)
CC(C)c1ccc(/C=C/C(=O)NC2=NCCS2)cc1 | 3.23 µM | 
Cc1csc(NC(=O)c2ccc(COc3ccccc3S(C)(=O)=O)o2)n1 | 20.9 µM | 
O=C(COc1ccc(Cl)cc1Cl)N/N=C/c1ccc[nH]1 | 3.8 µM | 
CCc1ccc(/C=C/C(=O)NC2=NCCS2)cc1 | 2.33 µM | 
Cc1csc(NC(=O)c2ccc(COc3cccc(OC(F)(F)F)c3)o2)n1 | 0.162 µM | 
